Records with an inconclusive call do not appear. Active and inactive are the calls of the source.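 Rule for the calls, unless noted: active = RAM network inhibition above 8.4% in each of two replicates, 3 SD over the compound average; inconclusive = above 8.4% inhibition in only one replicate; inactive = 8.4% inhibition or less in each replicate.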
Experiments:
[1] = S. cerevisiae growth inhibition in permissive medium (OD615), pilot counter-assay for S. cerevisiae lifespan shortening project, permissive growth control (AID 705;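 active = growth inhibition above 25% in both replicates, a cutoff set 3 SD above the mean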); conditions: OD615, 24 h, at 10 µM, stronger effect = higher value
Summary of the method: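 System – S. cerevisiae with engineered DeaD lifespan system · Buffer or medium – SC raffinose/galactose permissive medium · Schedule – cells pre-grown 4 h, then 24 h compound exposure, 30 °C humidified · Technique – culture turbidity as optical density at 615 nm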

[2] = S. cerevisiae growth inhibition in restrictive medium, OD615, pilot screen, restrictive growth control, yeast lifespan reduction project (AID 706;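 active = growth inhibition above a set limit, 3 SD over mean compound inhibition, in both replicates, cut at about 43% in these data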;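 note: modified DeaD lifespan yeast strain shifted to restrictive glucose medium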); conditions: OD615, 48 h, at 10 µM, stronger effect = higher value
Summary of the method: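 Material: engineered S. cerevisiae DeaD strain / Medium: glucose-based CSMM-D restrictive medium / Compound: single dose of 10 µM compound final, 0.25% DMSO / Timing: 4 h pre-incubation, 48 h exposure at 30 °C / Technique: OD615 absorbance reading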

[3] = doxorubicin toxicity protection in MRP-1 cells – H69AR cells, CellTiter-Glo, duplicate, MRP-1 activator project, pilot screen (AID 807;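 active = viability increase at or above a cutoff of the median across tested compounds plus 3 SD, cut at about 8.5% in these data, passing the limit was not always enough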;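 note: compound pretreatment 18-22 h then 72 h combined with doxorubicin; 0% = doxorubicin alone and 100% = vehicle without doxorubicin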); conditions: H69AR viability with doxorubicin, CellTiter-Glo luminescence; at 10 µM; stronger effect = higher value
[4] = viability of HCT116 without oncogenic beta-catenin – human colon tumor cells, pilot screen (AID 823;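 active = cell viability at or below a set limit in both duplicate runs, the limit being the all-compound median minus 4 SD, cut at about 23% in these data, passing the limit was not always enough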;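 note: 0% = wells killed by 20 µM Hyamine and 100% = untreated DMSO cell wells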); conditions: HCT116 beta-catenin knockout viability, CellTiter-Glo, 60 h; at 10 µM; stronger effect = lower value
[5] = viability of PTEN-null HCT116 cells – cell-based, HCT116 clonal line, CellTiter-Glo, pilot screen (AID 824;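 active = viability at or below 27.92% in each of two runs, the all-compound median minus 4 SD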;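 note: 0% = 20 µM Hyamine control and 100% = vehicle cell control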); conditions: HCT116 PTEN-deleted viability, 60 h, at 10 µM, stronger effect = lower value
[6] = RAM pathway blockade in budding yeast – dse1pr::URA3 reporter, 5-FOA selection, pilot screen (AID 869;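 active = inhibition over a set limit, the all-compound mean plus 3 SD, in both replicate runs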;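 note: 0% = DMSO wells with no growth and 100% = 10 µM 1-NA-PP1 with full growth; RAM network block rescues cells from 5-FOA so hits raise OD615 growth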); conditions: S. cerevisiae dse1pr::URA3 5-FOA growth, OD615, 2 d; at 10 µM; stronger effect = higher value; strain carries analog-sensitive mutant Cbk1 kinase
[7] = RAM signaling pathway blockade in yeast – S. cerevisiae, Pdr1DBD-CYC8 efflux-inhibited sensitized strain, primary screen (AID 1298);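 note: 0% = DMSO untreated cells without growth and 100% = 10 µM 1-NA-PP1 full growth; higher means more yeast growth rescued from 5-FOA killing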; conditions: S. cerevisiae cbk1-as DSE1-URA3 strain, 5-FOA growth OD615, 2 d; at 50 µM; stronger effect = higher value

O=C(O)c1c2c(nc3ccc(S(=O)(=O)N4CCC(C(=O)N5CCCCC5)CC4)cc13)CCCC2
inactive: growth inhibition [1] -3.06% | growth inhibition [2] -3.51% | viability increase [3] 0.51% | viability [4] 97.3% | viability [5] 92.8% | inhibition [6] 0.79% | RAM network inhibition [7] 1.98%

O=C1NCCCC1C(=O)N1CCN(C(c2ccccc2)c2ccccc2)CC1 (stereo not given)
inactive: growth inhibition [1] 6.11% | growth inhibition [2] 11.2% | viability increase [3] 1% | viability [4] 98.5% | viability [5] 94.3% | inhibition [6] 0.65% | RAM network inhibition [7] 7.67%

CCCc1cc(C(=O)NC2CCCC2)no1
inactive: growth inhibition [1] -11.7% | growth inhibition [2] -2.35% | viability increase [3] 0.7% | viability [4] 103% | viability [5] 98.1% | inhibition [6] 0.365% | RAM network inhibition [7] 3.3%

CC1(C)CC(=O)C=C(NCCc2ccc(S(N)(=O)=O)cc2)C1
inactive: growth inhibition [1] -8.44% | growth inhibition [2] -12% | viability increase [3] -0.64% | viability [4] 94.3% | viability [5] 96.2% | inhibition [6] 1.18% | RAM network inhibition [7] 1.82%

Cn1c(NC(=O)CC(C)(C)C)cc(=O)n(C)c1=O
inactive: growth inhibition [1] -2.31% | growth inhibition [2] -7.82% | viability increase [3] -0.07% | viability [4] 104% | viability [5] 105% | inhibition [6] 3.15% | RAM network inhibition [7] -1.17%

O=C1c2ccccc2C(=O)N1CCc1nc2ccccc2c(=O)n1CCCn1ccnc1
inactive: growth inhibition [1] -3.21% | growth inhibition [2] 11% | viability increase [3] -2.41% | viability [4] 95.5% | viability [5] 97% | inhibition [6] 2.01% | RAM network inhibition [7] 2.2%

Cc1ccc(-c2nn3c(C)nnc3s2)cc1NC(=O)C(C)C
inactive: growth inhibition [1] -1.65% | growth inhibition [2] 13.7% | viability increase [3] -2.89% | viability [4] 110% | viability [5] 105% | inhibition [6] 0.965% | RAM network inhibition [7] -0.58%

Clc1cc(NCc2cccs2)ccc1N1CCOCC1
inactive: growth inhibition [1] -13.5% | growth inhibition [2] -6.34% | viability increase [3] -3.46% | viability [4] 78.9% | viability [5] 92% | inhibition [6] 1.17% | RAM network inhibition [7] 4.21%

Cn1nc(-c2ccc(Cl)cc2)c2cc(C(=O)NC3CC3)sc21
inactive: growth inhibition [1] -7.08% | growth inhibition [2] -1.2% | viability increase [3] -6.68% | viability [4] 83.6% | viability [5] 84.2% | inhibition [6] 3.62% | RAM network inhibition [7] 3.94%

CN(C)S(=O)(=O)c1ccc(C(=O)Nc2nc(-c3cccs3)cs2)cc1
active: viability [5] 20%
inactive: growth inhibition [1] -5.6% | growth inhibition [2] -13.7% | viability increase [3] -1.56% | viability [4] 49.8% | inhibition [6] 4.17% | RAM network inhibition [7] 5.01%

O=C(Nc1ccccc1C(=O)NCc1ccco1)c1ccccc1
inactive: growth inhibition [1] -21.8% | growth inhibition [2] -6.89% | viability increase [3] -3.16% | viability [4] 100% | viability [5] 90.5% | inhibition [6] 1.55% | RAM network inhibition [7] 8.28%

Cc1cc(C)n(/N=C/c2c[nH]c3ccccc23)c(=O)c1
inactive: growth inhibition [1] -12.3% | growth inhibition [2] -5.84% | viability increase [3] -3.53% | viability [4] 100% | viability [5] 102% | inhibition [6] 0.785% | RAM network inhibition [7] 2.38%

COc1cccc(-c2nc(CS(=O)CC(=O)NCc3ccccc3)c(C)o2)c1 (stereo not given)
inactive: growth inhibition [1] -9.55% | growth inhibition [2] -15.4% | viability increase [3] 1.16% | viability [4] 99.5% | viability [5] 96.2% | inhibition [6] 1.11% | RAM network inhibition [7] 4.44%

CC1=C(C(=O)N(C)C)C(c2cccc(Cl)c2)NC(=O)N1 (stereo not given)
inactive: growth inhibition [1] -2.44% | growth inhibition [2] -14.6% | viability increase [3] 0.18% | viability [4] 99.1% | viability [5] 94.9% | inhibition [6] 2.12% | RAM network inhibition [7] 2.17%

Brc1ccc(-c2nc(-c3ccccn3)no2)o1
inactive: growth inhibition [1] 0.205% | growth inhibition [2] 13% | viability increase [3] -4.55% | viability [4] 73.8% | viability [5] 67.5% | inhibition [6] 2.41% | RAM network inhibition [7] 2.05%

CCSc1nnc(NC(=O)CC)s1
inactive: growth inhibition [1] -14.2% | growth inhibition [2] -13.4% | viability increase [3] 1.42% | viability [4] 106% | viability [5] 99% | inhibition [6] 1.21% | RAM network inhibition [7] -0.32%

CCOCCCNC(=O)C(c1ccc(OC)cc1)N(Cc1ccc2c(c1)OCO2)C(=O)CNC(C)=O (stereo not given)
inactive: growth inhibition [1] -6.78% | growth inhibition [2] 3.73% | viability increase [3] 2.19% | viability [4] 104% | viability [5] 107% | inhibition [6] 1.34% | RAM network inhibition [7] 4.4%

O=C(NCc1ccc(F)cc1)c1cc2n(n1)C(C(F)(F)F)CC(C1CC1)N2 (stereo not given)
inactive: growth inhibition [1] -4.54% | growth inhibition [2] -7.74% | viability increase [3] -0.43% | viability [4] 106% | viability [5] 96% | inhibition [6] 4.14% | RAM network inhibition [7] 4.9%

COc1ccc(OC)c(N(CC(=O)Nc2ccc3c(c2)OCCO3)S(C)(=O)=O)c1
inactive: growth inhibition [1] -6.81% | growth inhibition [2] -3.32% | viability increase [3] -2.52% | viability [4] 92.4% | viability [5] 89.8% | inhibition [6] 0.825% | RAM network inhibition [7] 3.49%

CCOC(=O)c1cc2c(=O)n3ccccc3nc2n(C(C)C)c1=NC(=O)c1ccncc1
inactive: growth inhibition [1] 6.47% | growth inhibition [2] 4.03% | viability increase [3] -1.27% | viability [4] 98.3% | viability [5] 94.7% | inhibition [6] -0.45% | RAM network inhibition [7] -0.58%

CCOC(=O)C1CCCN(C(=O)c2cn(CC(C)C)c(=O)c3cc(OC)c(OC)cc23)C1 (stereo not given)
inactive: growth inhibition [1] -8.41% | growth inhibition [2] -15.7% | viability increase [3] -3.43% | viability [4] 97% | viability [5] 95% | inhibition [6] 0.555% | RAM network inhibition [7] 0.93%

Cc1c(C(=O)N2CCN(C(=O)c3ccco3)CC2)sc2nc(-c3ccc(F)cc3)cn12
inactive: growth inhibition [1] -0.195% | growth inhibition [2] 3.62% | viability increase [3] -2.53% | viability [4] 91.8% | viability [5] 89.3% | inhibition [6] 0.195% | RAM network inhibition [7] 3.7%

CCN(CC)S(=O)(=O)c1ccc(NC2c3ccccc3C(=O)N2Cc2ccc3c(c2)OCO3)cc1 (stereo not given)
inactive: growth inhibition [1] 1.96% | growth inhibition [2] -8.94% | viability increase [3] -2.84% | viability [4] 92.9% | viability [5] 93% | inhibition [6] -0.09% | RAM network inhibition [7] 5.92%

Cn1cccc1Cc1nnc(SCC(=O)Nc2ccc3c(c2)OCO3)n1-c1ccc(F)cc1
inactive: growth inhibition [1] 8.39% | growth inhibition [2] 14.1% | viability increase [3] -1.95% | viability [4] 90.4% | viability [5] 91.3% | inhibition [6] 1.56% | RAM network inhibition [7] 8.29%

CC(=O)N1CCc2c(sc(NC(=O)c3ccc4c(c3)OCCO4)c2C#N)C1
inactive: growth inhibition [1] -0.37% | growth inhibition [2] -8.73% | viability increase [3] -6.36% | viability [4] 35% | viability [5] 35.4% | inhibition [6] 2.62% | RAM network inhibition [7] 4.02%

Cc1c(C(=O)NCC2CCCO2)sc2nc(-c3ccccc3)cn12 (stereo not given)
inactive: growth inhibition [1] 7.17% | growth inhibition [2] 8.27% | viability increase [3] 0.89% | viability [4] 109% | viability [5] 95.1% | inhibition [6] 0.15% | RAM network inhibition [7] 1.08%

Cc1cc(NC(=O)CSc2nnc(Cn3c(=O)sc4ccccc43)n2-c2ccccc2C)no1
inactive: growth inhibition [1] -0.97% | growth inhibition [2] -2.43% | viability increase [3] -1.05% | viability [4] 89% | viability [5] 87% | inhibition [6] 1.27% | RAM network inhibition [7] 7.59%

CCCC(=O)C1=C(O)C(C(=O)OC)C(C)(C)CC1=Nc1ccncc1 (stereo not given)
inactive: growth inhibition [1] 0.755% | growth inhibition [2] 9.75% | viability increase [3] -2.84% | viability [4] 96.7% | viability [5] 94.6% | inhibition [6] 0.73% | RAM network inhibition [7] 0.11%

COC(=O)CSc1nc2ccccc2o1
inactive: growth inhibition [1] -7.46% | growth inhibition [2] -18.7% | viability increase [3] -1.43% | viability [4] 97.8% | viability [5] 96.3% | inhibition [6] 1.3% | RAM network inhibition [7] 1.45%

Cc1cc(C)cc(N(CC(=O)N2CCc3ccccc32)S(=O)(=O)c2c(C)noc2C)c1
inactive: growth inhibition [1] -11.2% | growth inhibition [2] -5.73% | viability increase [3] -4.52% | viability [4] 90.4% | viability [5] 89.9% | inhibition [6] 2.83% | RAM network inhibition [7] 0.55%

COCN(C#N)c1nc(OC)nc(OC)n1
inactive: growth inhibition [1] 0.79% | growth inhibition [2] 7.01% | viability increase [3] 2.98% | viability [4] 103% | viability [5] 104% | inhibition [6] -0.1% | RAM network inhibition [7] 2.34%

CC(C)Sc1nc2c(c(=O)n1C)SC(C)C2 (stereo not given)
inactive: growth inhibition [1] -7.53% | growth inhibition [2] 2.86% | viability increase [3] -1.28% | viability [4] 106% | viability [5] 99.5% | inhibition [6] 1.61% | RAM network inhibition [7] 5.77%

O=C(CCS(=O)CCC(=O)NCc1ccccc1)NCc1ccccc1
inactive: growth inhibition [1] -2.28% | growth inhibition [2] 6.21% | viability increase [3] -0.32% | viability [4] 97.9% | viability [5] 102% | inhibition [6] 0.92% | RAM network inhibition [7] 4.15%

CN(CCNC(=O)C1(O)c2ccccc2NC(=O)N1c1ccccc1)Cc1ccccc1 (stereo not given)
inactive: growth inhibition [1] -15.6% | growth inhibition [2] -17.7% | viability increase [3] -2.03% | viability [4] 95.8% | viability [5] 93.2% | inhibition [6] 0.43% | RAM network inhibition [7] 2.02%

CCc1cccc(OCC(=O)Nc2ccc(S(=O)(=O)Nc3onc(C)c3C)cc2)c1
inactive: growth inhibition [1] -13.4% | growth inhibition [2] 8.17% | viability increase [3] -1.89% | viability [4] 98.7% | viability [5] 97% | inhibition [6] -0.085% | RAM network inhibition [7] 1.89%

— PubChem BioAssay
